In ChEMBL document CHEMBL1129648, “Synthesis and selective coronary vasodilatory activity of 3,4-dihydro-2,2-bis(methoxymethyl)-2H-1-benzopyran-3-ol derivatives: novel potassium channel openers” (J Med Chem, 1996):

Tested on: not listed separately
Assay: Vasorelaxant effect on KCl-Induced contraction of porcine coronary artery vs rat aorta
Type: functional
Method in brief: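 Isolated porcine coronary artery and rat aortic strips in organ bath, Krebs-Henseleit solution, 37 °C, gassed 95% O2/5% CO2; isometric tension under 1 g resting load. Strips contracted with 30 or 40 mM KCl. Mean IC50 (50% relaxation of KCl-induced contraction) from concentration-relaxation curves in each tissue.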
Work on `CC1(C)Oc2ccc(C#N)cc2[C@@H](N2CCCC2=O)[C@@H]1O` [LEVCROMAKALIM] yielded a Ratio of 0.81.
With `COC(=O)C1=C(C)NC(C)=C(C(=O)OC)C1c1ccccc1[N+](=O)[O-]` [NIFEDIPINE] the Ratio was 1.

Tested on: Canis familiaris
Assay: Dose causing a 50% increase of coronary blood flow in anesthetized dogs relative to the flow increase caused by injection of 1 microg of nifedipine (100%) after intracoronary administration.
Type: functional, Canis lupus familiaris, Coronary artery
Method in brief: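 Anesthetized dogs; compound dissolved in 30% DMF, diluted with saline, injected into the coronary artery. Perfusion pressure and systemic blood pressure measured by pressure transducers.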
Compound `COCC1(COC)Oc2ccc(C#N)cc2[C@@H](Nc2ccc(=O)n(C)n2)[C@@H]1O` has an ED50 of 0.58 µg.
Work on `CCCn1nc(N[C@@H]2c3cc(C#N)ccc3OC(COC)(COC)[C@H]2O)ccc1=O` yielded an ED50 of 1.5 µg.
`COCC1(COC)Oc2ccc(Br)cc2[C@@H](N=C(NC#N)c2cccnc2)[C@@H]1O` gave an ED50 of 20 µg.
`COCC1(COC)Oc2ccc(C#N)cc2[C@@H](NC(=O)c2cccnc2)[C@@H]1O` gave an ED50 of 14 µg.
With `COCC1(COC)Oc2ccc([N+](=O)[O-])cc2[C@@H](Nc2ccc(=O)n(C)n2)[C@@H]1O` the ED50 was 1.1 µg.
In the case of `CC1(C)Oc2ccc(C#N)cc2[C@@H](N=C(NC#N)c2cccnc2)[C@@H]1O`, the ED50 is reported as 1.3 µg.
For `COCC1(COC)Oc2ccc(C#N)cc2[C@@H](Oc2ccc(=O)n(C)n2)[C@@H]1O`, the ED50 was 6.4 µg.
With `COCC1(COC)Oc2ccc(C#N)cc2[C@@H](Nc2ccc(=O)n(CC(F)(F)F)n2)[C@@H]1O` the ED50 was 6.4 µg.
For `C=CCn1nc(N[C@@H]2c3cc(C#N)ccc3OC(COC)(COC)[C@H]2O)ccc1=O`, the ED50 was 1.2 µg.
Work on `COCC1(COC)Oc2ccc(C#N)cc2[C@@H](N=C(NC#N)c2ccccc2)[C@@H]1O` yielded an ED50 of 5.4 µg.
Work on `COCC1(COC)Oc2ccc([N+](=O)[O-])cc2[C@@H](N=C(NC#N)c2cccnc2)[C@@H]1O` yielded an ED50 of 4.4 µg.
Compound `COCC1(COC)Oc2ccc(C#N)cc2[C@@H](N=C(NC#N)c2cccnc2)[C@@H]1O` has an ED50 of 14 µg.
With `COCC1(COC)Oc2ccc(C#N)cc2[C@@H](Nc2ccc(=O)n(CC#N)n2)[C@@H]1O` the ED50 was 5 µg.
In the case of `COCC1(COC)Oc2ccc(C#N)cc2[C@@H](Nc2ccc(O)nn2)[C@@H]1O`, the ED50 is reported as 6.2 µg.
In the case of `COCCn1nc(N[C@@H]2c3cc(C#N)ccc3OC(COC)(COC)[C@H]2O)ccc1=O`, the ED50 is reported as 4.1 µg.
With `COCC1(COC)Oc2ccc(C#N)cc2[C@@H](Nc2ccc(=O)n(C(C)C)n2)[C@@H]1O` the ED50 was 1.3 µg.
For `N#CNC(=N[C@@H]1c2cc(C#N)ccc2OC2(COCOC2)[C@H]1O)c1cccnc1`, the ED50 was greater than 30 µg.
`COCC1(COC)Oc2ccc(C#N)cc2[C@@H](Nc2ccc(=O)n(CCF)n2)[C@@H]1O` gave an ED50 of 1.8 µg.
Work on `COCC1(COC)Oc2ccc(C#N)cc2[C@@H](Nc2ccc(=O)n(CC3CC3)n2)[C@@H]1O` yielded an ED50 of 1.5 µg.
`CCn1nc(N[C@@H]2c3cc(C#N)ccc3OC(COC)(COC)[C@H]2O)ccc1=O` showed an ED50 of 0.57 µg.
Work on `COCC1(COC)Oc2ccc(C#N)cc2[C@@H](Nc2ccc(=O)n(CC(=O)O)n2)[C@@H]1O` yielded an ED50 greater than 30 µg.
Compound `COCC1(C)Oc2ccc(C#N)cc2[C@@H](N=C(NC#N)c2cccnc2)[C@@H]1O` (stereo partly drawn) has an ED50 of 17 µg.
`COCC1(COC)Oc2ccc(C#N)cc2[C@@H](N=C(C)NC#N)[C@@H]1O` gave an ED50 of 6 µg.
`COCC1(COC)Oc2ccc(C#N)cc2[C@@H](Nc2ccc(=O)n(Cc3ccccc3)n2)[C@@H]1O` gave an ED50 of 28 µg.
`COCC1(COC)Oc2ccc(C#N)cc2[C@@H](Nc2ccc(=O)n(CC(=O)OC)n2)[C@@H]1O` showed an ED50 of 17 µg.
`CCOCC1(COCC)Oc2ccc(C#N)cc2[C@@H](N=C(NC#N)c2cccnc2)[C@@H]1O` gave an ED50 greater than 30 µg.
`COCC1(COC)Oc2ccc(C#N)cc2[C@@H](N=C(NC#N)Nc2ccccc2)[C@@H]1O` gave an ED50 greater than 30 µg.
With `COCC1(COC)Oc2ccc(C#N)cc2[C@@H](Nc2ccc(=O)n(CCC(=O)OC)n2)[C@@H]1O` the ED50 was 2.3 µg.
`CCCC1(C)Oc2ccc(C#N)cc2[C@@H](N=C(NC#N)c2cccnc2)[C@@H]1O` (stereo partly drawn) showed an ED50 of 20 µg.
In the case of `COCC1(COC)Oc2ccc(C#N)cc2[C@@H](Nc2ccc(=O)n(CC[N+](=O)[O-])n2)[C@@H]1O`, the ED50 is reported as 1.6 µg.
For `CCCCCCCn1nc(N[C@@H]2c3cc(C#N)ccc3OC(COC)(COC)[C@H]2O)ccc1=O`, the ED50 was 13 µg.
Work on `COCC1(COC)Oc2ccc(C#N)cc2[C@@H](NC(=O)Nc2ccccc2)[C@@H]1O` yielded an ED50 greater than 30 µg.
`COCC1(COC)Oc2ccc(C#N)cc2[C@@H](Nc2ccc(=S)n(C)n2)[C@@H]1O` showed an ED50 of 24 µg.
In the case of `CC1(COc2ccccc2)Oc2ccc(C#N)cc2[C@@H](N=C(NC#N)c2cccnc2)[C@@H]1O` (stereo partly drawn), the ED50 is reported as greater than 30 µg.
In the case of `COCC1(COC)Oc2ccc(C#N)cc2[C@@H](Nc2ccc(=O)n(-c3ccc([N+](=O)[O-])cc3)n2)[C@@H]1O`, the ED50 is reported as greater than 30 µg.
Compound `COCC1(COC)Oc2ccc(Br)cc2[C@@H](Nc2ccc(=O)n(C)n2)[C@@H]1O` has an ED50 of 2.3 µg.
In the case of `COCC1(COC)Oc2ccc(C#N)cc2[C@@H](Nc2ccc(=O)n(CCSC)n2)[C@@H]1O`, the ED50 is reported as 3.3 µg.

Species on record: Rattus norvegicus
Assay: Vasorelaxant effect on KCl-Induced contraction of rat aorta
Type: functional
Method in brief: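 Isolated strips in Krebs-Henseleit solution, 37 °C, gassed with 95% O2/5% CO2, under 1 g resting load; isometric tension recorded. Strips contracted with 30 or 40 mM KCl. Cumulative concentration-relaxation curves; mean IC50 taken as concentration giving 50% relaxation of the KCl-induced contraction.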
`COCC1(COC)Oc2ccc(C#N)cc2[C@@H](Nc2ccc(=O)n(C)n2)[C@@H]1O` gave an IC50 of 300 nM.
For `O=C(NCCO[N+](=O)[O-])c1cccnc1` [NICORANDIL], the IC50 was 13000 nM.
For `CC1(C)Oc2ccc(C#N)cc2[C@@H](N2CCCC2=O)[C@@H]1O` [LEVCROMAKALIM], the IC50 was 290 nM.
Work on `COC(=O)C1=C(C)NC(C)=C(C(=O)OC)C1c1ccccc1[N+](=O)[O-]` [NIFEDIPINE] yielded an IC50 of 3.6 nM.

Species on record: Sus scrofa
Assay: Vasorelaxant effect on KCl-Induced contraction of porcine coronary artery
Type: functional
With `O=C(NCCO[N+](=O)[O-])c1cccnc1` [NICORANDIL] the IC50 was 3200 nM.
Compound `CC1(C)Oc2ccc(C#N)cc2[C@@H](N2CCCC2=O)[C@@H]1O` [LEVCROMAKALIM] has an IC50 of 360 nM.
Compound `COC(=O)C1=C(C)NC(C)=C(C(=O)OC)C1c1ccccc1[N+](=O)[O-]` [NIFEDIPINE] has an IC50 of 3.6 nM.

Tested on: not listed separately
Assay: Ratio of vasorelaxant effect on KCl-Induced contraction of rat aorta to that of porcine coronary artery
Type: functional
Work on `COCC1(COC)Oc2ccc(C#N)cc2[C@@H](Nc2ccc(=O)n(C)n2)[C@@H]1O` yielded a Ratio of 2.73.
Work on `O=C(NCCO[N+](=O)[O-])c1cccnc1` [NICORANDIL] yielded a Ratio of 4.06.
